{
  "source": "paper PMC3727929",
  "about": "(Molecular Biology of the Cell, 2013)",
  "key": {"microtubules": {"tested_on": "microtubules", "details": "full-length dynein, HaloTag-TMR labeled; ref Reck-Peterson et al., 2006; cited from earlier work"}, "[1]": {"assay": "Solubility of Dyn2 constructs on concentration", "format": "physicochemical", "details": "buffer A, pH 6.8; WT 6.0 mg/ml, H58K 10.0 mg/ml, F76K/Y78E 6.0 mg/ml"}, "[2]": {"biological_target": "Dyn1 (S. cerevisiae cytoplasmic dynein heavy chain), full length, ZZ-TEV-GFP and HaloTag tagged (S. cerevisiae) (UniProt P36022)", "assay": "single-molecule TIRF fluorescence intensity analysis"}, "Pac11-Myc": {"tested_on": "Pac11-Myc", "assay": "Single-molecule Dyn1-Pac11 colocalization assay", "format": "binding, S. cerevisiae", "details": "pH 7.2, motors diluted as for motility assays (∼1 nM)", "how_it_was_run": "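Glass flow chamber from HNO3/NaOH-cleaned coverslip. Sequential steps: Cy5-labelled rabbit anti-Myc diluted 10,000× in 30 mM HEPES, 2 mM MgCl2, 1 mM EGTA, 0.5 mg/ml BSA (pH 7.2), 2 min; blocking buffer with 5 mg/ml BSA and 1 mg/ml β-casein, 5 min; TMR-HaloTag-labelled, TEV-released Dyn1 in blocking buffer, 5 min; second round of antibody, 5 min. Cy5–TMR spot colocalization scored.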"}, "Dyn2": {"biological_target": "Dyn2 (Saccharomyces cerevisiae, UniProt Q02647)", "assay": "Western blot of Dyn2 copurifying with Dyn1", "format": "binding, S. cerevisiae", "details": "IgG affinity purification, anti-Dyn2 Western blot, Dyn1 normalized", "how_it_was_run": "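Dyn1 was IgG-bead purified from yeast lysate of WT, dyn2Δ and dyn2Δpac11Δ strains (lysis pH 7.4, 100 μM MgATP, beads 1 h at 4°C) and TEV-released at 16°C for 1 h. Dyn1 was quantified by Krypton-stained SDS–PAGE against BSA standards, then equal Dyn1 amounts were loaded. Blots used rabbit anti-Dyn2 (1:200), anti-Myc for Pac11 (1:2000) and Alexa Fluor 680 anti-rabbit secondary (1:5000).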"}, "[3]": {"biological_target": "Dyn2 (S. cerevisiae dynein light chain), wild type, full length (S. cerevisiae, UniProt Q02647 1-92)", "assay": "ITC"}},
  "note": "“Also recorded” adds a separate entry of the source.",
  "data": [
    {"molecule": "Dyn1: full-length dynein labeled at its C-terminus with the HaloTag and covalently bound to tetramethylrhodamine (TMR)", "values": [
      {"measurement": "average run length", "setting": "microtubules", "value": 1.7, "unit": "μm"}
    ]},
    {"molecule": "Dyn2 F76K/Y78E", "values": [
      {"measurement": "solubility during concentration step", "setting": "[1]", "value": "remained soluble"}
    ]},
    {"molecule": "Dyn2 H58K", "values": [
      {"measurement": "solubility during concentration step", "setting": "[1]", "value": "remained soluble"}
    ]},
    {"molecule": "Dyn1 (S. cerevisiae cytoplasmic dynein heavy chain), full length, ZZ-TEV-GFP and HaloTag tagged, P36022 1-4092", "values": [
      {"measurement": "stoichiometry N", "setting": "[2]", "value": 2}
    ]},
    {"molecule": "Dyn1 purified from dyn2Δpac11Δ", "values": [
      {"measurement": "colocalization of Dyn1 with Pac11-Myc (in words)", "setting": "Pac11-Myc", "value": "did not reveal any associated Pac11; also recorded: do not show significant TMR-Cy5 colocalization"},
      {"measurement": "Dyn2 copurified with Dyn1", "setting": "Dyn2", "value": "absence of Dyn2"}
    ]},
    {"molecule": "Dyn1 purified from dyn2Δ: TMR-labeled Dyn1 purified from VY263 with dyn2Δ", "values": [
      {"measurement": "colocalization of Dyn1 with Pac11-Myc (in words)", "setting": "Pac11-Myc", "value": "did not reveal any associated Pac11; also recorded: do not show significant TMR-Cy5 colocalization"},
      {"measurement": "Dyn2 copurified with Dyn1", "setting": "Dyn2", "value": "absence of Dyn2"}
    ]},
    {"molecule": "ITYDKGIQTDQ", "note": "[Pac11 peptide 2 (second Dyn2-binding site of Pac11, residues 75-85)]", "values": [
      {"measurement": "Kd", "setting": "[3]", "value": 620, "unit": "nM"},
      {"measurement": "dH", "setting": "[3]", "value": "-5.17 ± 0.139", "unit": "kcal/mol"},
      {"measurement": "stoichiometry N", "setting": "[3]", "value": "1.05 ± 0.02", "unit": "sites"}
    ]}
  ]
}
